Experimental data reported in paper PMC11483317 (Heliyon, 2024).
“Also recorded” adds a separate entry of the source.

Legend:
[1] = system: brain capillary endothelial cells and astrocytes; conditions: cited from earlier work; for % of initial radioactivity in the abluminal medium: same bovine BBB model
[2] = system: hBLECs of the human BBB model; assay: Toxicity assessment: hBLEC monolayer tightness by Lucifer yellow permeability; type: cell-based
Summary of the method: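 Integrity check run alongside transport, on PET inserts in Ringer–HEPES (pH 7.4, 37 °C). Lucifer yellow added luminally with test lipid (1 and 10 µM) or 1% DMSO as toxicity control. Abluminal sampled at 30–180 min, luminal at 180 min. Fluorescence read at ex 490/em 525 nm. Permeability divided by 1.12 cm² insert area gives Pe (cm/min), compared with untreated cells. Mean ± SD, n = 3.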

[3] = Passage / apparent permeability across hBLEC monolayer; type: in vitro ADME, human; conditions: human, pH 7.4, apparent coefficient permeability (Papp), 10 μM, 180 min after transport across hBLECs
Summary of the method: (§1)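 Test lipid at 1 or 10 µM in 500 µL Ringer–HEPES (pH 7.4) on the luminal side of hBLEC/pericyte co-culture inserts. Inserts moved to fresh 1.5 mL buffer wells at 30, 60, 120 and 180 min. Media lipids extracted by Bligh–Dyer and quantified by C18 LC-MS. %/min = quantity crossed ÷ initial luminal quantity ÷ time. Papp calculated per an earlier method. Mean ± SD, n = 3.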

[4] = system: hBLECs; assay: as above; type: in vitro ADME, human
Summary of the method: as §1

[5] = system: hBLECs; assay: Intracellular accumulation in hBLECs, LC-MS; type: in vitro ADME, human; conditions: 180 min after incubation
Summary of the method: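 Human BBB model: cord-blood CD34+-derived endothelial cells on PET inserts, co-cultured ≥6 days with brain pericytes (37 °C, 5% CO2) to give hBLECs. Test lipid at 1 or 10 µM in 500 µL Ringer–HEPES (pH 7.4), luminal side, for 180 min. Cell lipids extracted by Folch method, quantified by C18 LC-MS, and expressed as % of initial concentration. Triplicates.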

[6] = system: brain; conditions: 20-days-old rats, tail vein perfusion 30 s; cited from earlier work
[7] = system: brain DHA; conditions: normal adult mice, dietary; cited from earlier work

## CC/C=C\C/C=C\C/C=C\C/C=C\C/C=C\C/C=C\CCC(=O)OC(COC(C)=O)COP(=O)([O-])OCC[N+](C)(C)C (stereo not drawn) [AceDoPC, 1-acetyl,2-docosahexaenoyl-glycerophosphocholine]
[1]
  % of initial radioactivity in the abluminal medium: 7.5%

## CC/C=C\C/C=C\C/C=C\C/C=C\C/C=C\C/C=C\CCC(=O)O [DHA, Docosahexaenoic acid]
[2]; 10 μM
  toxicity towards hBLECs (from LY permeability): absence of toxicity
[3]
  Papp at 180 min, 10 μM: 26 ×10⁻⁶ cm/s
[4]; 10 μM, 30 min post-incubation
  percentage of passage per min (lipids recovered in abluminal medium): 0.54%
[4]; 10 μM, 120 min post-incubation
  percentage of passage per min (lipids recovered in abluminal medium): 0.40%
[4]; 10 μM, 180 min after transport across hBLECs
  apparent coefficient permeability (Papp): 26.04 ×10⁻⁶ cm/s
[4]; constant over the 180 min transport
  percentage of passage per minute (constant): around 0.5 % per minute
[5]; 1 μM
  intracellular accumulation in hBLECs: lower than the limit of detection; also recorded: under the limit of quantification
[5]; 10 μM
  intracellular accumulation in hBLECs: 3.11 ± 1.24%
[6]
  recovered in the brain, % of injected radioactivity: 0.3–0.4%
[1]; 5 μM, incubation 240 min
  % of initial radioactivity in abluminal medium: 5%
[1]
  % of initial radioactivity in the abluminal medium: 4.5%
[7]
  increase of levels of brain DHA: did not significantly increase

## CC/C=C\C/C=C\C/C=C\C/C=C\C/C=C\C/C=C\CCC(=O)O[C@H](COC(=O)CCCCCCCCCCCCCCC)COP(=O)([O-])OCC[N+](C)(C)C [PC-DHA, 1-palmitoyl,2-docosahexaenoyl-sn-glycero-3-phosphatidylcholine]
[1]
  % of initial radioactivity in the abluminal medium: 4%

## Lucifer Yellow
[2]; control cells, absence of test lipids, 180 min
  BBB permeability to Lucifer yellow (control permeability): 0.55 ± 0.06 x 10^−3 cm min^−1
